ChEMBL document CHEMBL2062515, “Synthesis and evaluation of novel radioligands for positron emission tomography imaging of metabotropic glutamate receptor subtype 1 (mGluR1) in rodent brain” (J Med Chem, 2012)
Calls of active or inactive are those of the source. The calls are words filed in the database; no cut-off is given here.

How the values were obtained:
[1] = Lipophilicity, log D of the compound in octanol-phosphate buffer at pH 7.4 by Shake flask method; type: physicochemical
How it was run: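 Radioligand shaken with n-octanol and 0.1 M sodium phosphate buffer pH 7.4 (3.0 g each), vortex 3 min room temperature, centrifuged 2330g 5 min; phases weighed and counted, octanol repartitioned until constant. LogD = log(cpm/g octanol / cpm/g buffer); triplicate.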

[2] = molecular target: Metabotropic glutamate receptor 1 (Rattus norvegicus, UniProt P23385); test: Displacement of 4-[18F]fluoro-N-[4-(6-(isopropylamino)pyrimidin-4-yl)-1,3-thiazol-2-yl]-N-methylbenzamide from mGluR1 in Sprague-Dawley rat brain homogenates after 1 hr; type: tissue-based
How it was run: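 Rat whole-brain homogenate (washed pellets in 50 mM Tris-HCl pH 7.4, 120 mM NaCl; diluted to 100 mg/mL in Tris-HCl with NaCl, KCl, MgCl₂, CaCl₂) incubated 1 h, room temperature with [¹⁸F]-ligand (3 nM in PBS) and competitor […] in 0.1% DMSO. Filtration on PEI-treated GF/C, gamma counting; Kd by Scatchard; IC50/Ki by nonlinear regression; duplicate, mean SE.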

[3] = molecular target: Metabotropic glutamate receptor 5 (Rattus norvegicus, UniProt P31424); test: Displacement of [11C]-ABP688 from mGluR5 in Sprague-Dawley rat brain homogenates after 1 hr by gamma counting; type: tissue-based
How it was run: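 mGluR5 competition in same rat brain homogenate, run as mGluR1 assay but with [¹¹C]ABP688-type radioligand: 1 h room temperature incubation, filtration through PEI-treated glass fiber filters, gamma counting, nonlinear regression for IC50.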

[4] = molecular target: Metabotropic glutamate receptor 1 (Rattus norvegicus) (UniProt P23385); test: Binding affinity to mGluR1 in Sprague-Dawley rat cerebellum at 0.4 MBq after 30 mins by autoradiography
[5] = molecular target: Metabotropic glutamate receptor 1 (Rattus norvegicus) (UniProt P23385); test: Binding affinity to mGluR1 in Sprague-Dawley rat thalamus at 0.4 MBq after 30 mins by autoradiography
How it was run: (§1)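 Sections were 20 μm rat brain slices, preincubated 20 min at room temperature in 50 mM Tris-HCl pH 7.4 containing 1.2 mM MgCl₂ and 2 mM CaCl₂. Incubation was 30 min at room temperature with an ¹⁸F radioligand at 0.4 MBq (5 pM or 4 pM), with or without JNJ-16259685 (1 μM). Sections were washed 3 × 5 min in cold buffer, rinsed in cold distilled water and air-dried cold.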

[6] = molecular target: Metabotropic glutamate receptor 1 (Rattus norvegicus) (UniProt P23385); test: Binding affinity to mGluR1 in Sprague-Dawley rat striatum at 0.4 MBq after 30 mins by autoradiography; how it was run: as §1
[7] = molecular target: Metabotropic glutamate receptor 1 (Rattus norvegicus) (UniProt P23385); test: Binding affinity to mGluR1 in Sprague-Dawley rat brain stem at 0.4 MBq after 30 mins by autoradiography; type: tissue-based
[8] = molecular target: Metabotropic glutamate receptor 1 (Rattus norvegicus) (UniProt P23385); test: Binding affinity to mGluR1 in Sprague-Dawley rat cerebellum at 0.4 MBq after 30 mins by autoradiography in presence of JNJ16259685
[9] = molecular target: Metabotropic glutamate receptor 1 (Rattus norvegicus) (UniProt P23385); test: Binding affinity to mGluR1 in Sprague-Dawley rat thalamus at 0.4 MBq after 30 mins by autoradiography in presence of JNJ16259685; conditions: 0.4 M, tested as the 18F-labelled form; how it was run: as §1
[10] = molecular target: Metabotropic glutamate receptor 1 (Rattus norvegicus) (UniProt P23385); test: Binding affinity to mGluR1 in Sprague-Dawley rat striatum at 0.4 MBq after 30 mins by autoradiography in presence of JNJ16259685; conditions: 0.4 M, tested as the 18F-labelled form; how it was run: as §1
[11] = molecular target: Metabotropic glutamate receptor 1 (Rattus norvegicus) (UniProt P23385); test: Binding affinity to mGluR1 in Sprague-Dawley rat brain stem at 0.4 MBq after 30 mins by autoradiography in presence of JNJ16259685; type: tissue-based; conditions: 0.4 M, tested as the 18F-labelled form; how it was run: as §1
[12] = molecular target: Metabotropic glutamate receptor 1 (Rattus norvegicus) (UniProt P23385); test: Binding affinity to mGluR1 in Sprague-Dawley rat cerebellum at 9.2 MBq after 30 mins by autoradiography; conditions: 9.2 M, tested as the 11C-labelled form
How it was run: (§2)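 Rat brain sections (20 μm) were preincubated 20 min at room temperature in 50 mM Tris-HCl pH 7.4 with 1.2 mM MgCl₂ and 2 mM CaCl₂. They were then incubated 30 min at room temperature in fresh buffer with the ¹¹C radioligand (9.2 MBq, 0.5 nM), with or without JNJ-16259685 (1 μM) to define specific binding. Sections were washed 3 × 5 min in cold buffer, dipped in cold water and dried with cold air.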

[13] = molecular target: Metabotropic glutamate receptor 1 (Rattus norvegicus) (UniProt P23385); test: Binding affinity to mGluR1 in Sprague-Dawley rat thalamus at 9.2 MBq after 30 mins by autoradiography; conditions: 9.2 M, tested as the 11C-labelled form; how it was run: as §2
[14] = molecular target: Metabotropic glutamate receptor 1 (Rattus norvegicus) (UniProt P23385); test: Binding affinity to mGluR1 in Sprague-Dawley rat striatum at 9.2 MBq after 30 mins by autoradiography; conditions: 9.2 M, tested as the 11C-labelled form; how it was run: as §2
[15] = molecular target: Metabotropic glutamate receptor 1 (Rattus norvegicus) (UniProt P23385); test: Binding affinity to mGluR1 in Sprague-Dawley rat brain stem at 9.2 MBq after 30 mins by autoradiography; type: tissue-based; conditions: 9.2 M, tested as the 11C-labelled form; how it was run: as §2
[16] = molecular target: Metabotropic glutamate receptor 1 (Rattus norvegicus) (UniProt P23385); test: Binding affinity to mGluR1 in Sprague-Dawley rat cerebellum at 9.2 MBq after 30 mins by autoradiography relative to control in presence of JNJ16259685; conditions: 9.2 M, tested as the 11C-labelled form; how it was run: as §2
[17] = molecular target: Metabotropic glutamate receptor 1 (Rattus norvegicus) (UniProt P23385); test: Binding affinity to mGluR1 in Sprague-Dawley rat thalamus at 9.2 MBq after 30 mins by autoradiography relative to control in presence of JNJ16259685; conditions: 9.2 M, tested as the 11C-labelled form; how it was run: as §2
[18] = molecular target: Metabotropic glutamate receptor 1 (Rattus norvegicus) (UniProt P23385); test: Binding affinity to mGluR1 in Sprague-Dawley rat striatum at 9.2 MBq after 30 mins by autoradiography relative to control in presence of JNJ16259685; conditions: 9.2 M, tested as the 11C-labelled form; how it was run: as §2
[19] = molecular target: Metabotropic glutamate receptor 1 (Rattus norvegicus) (UniProt P23385); test: Binding affinity to mGluR1 in Sprague-Dawley rat brain stem at 9.2 MBq after 30 mins by autoradiography relative to control in presence of JNJ16259685; type: tissue-based; conditions: 9.2 M, tested as the 11C-labelled form; how it was run: as §2
[20] = molecular target: Metabotropic glutamate receptor 1 (Rattus norvegicus) (UniProt P23385); test: Binding affinity to mGluR1 in Sprague-Dawley rat brain at 9.2 MBq after 30 mins by autoradiography relative to control in presence of JNJ16259685; type: tissue-based; conditions: 9.2 M, tested as the 11C-labelled form; how it was run: as §2
[21] = molecular target: Metabotropic glutamate receptor 1 (Rattus norvegicus) (UniProt P23385); test: Binding affinity to mGluR1 in Sprague-Dawley rat thalamus after 30 mins by autoradiography in presence of JNJ16259685; conditions: tested as the 11C-labelled form
[22] = molecular target: Metabotropic glutamate receptor 1 (Rattus norvegicus) (UniProt P23385); test: Binding affinity to mGluR1 in Sprague-Dawley rat striatum after 30 mins by autoradiography in presence of JNJ16259685; conditions: tested as the 11C-labelled form
[23] = molecular target: Metabotropic glutamate receptor 1 (Rattus norvegicus) (UniProt P23385); test: Binding affinity to mGluR1 in Sprague-Dawley rat brain stem after 30 mins by autoradiography in presence of JNJ16259685; conditions: tested as the 11C-labelled form
[24] = 0.4 M, tested as the 18F-labelled form
[25] = 9.2 M, in the assay text read “9.2 MBq” for “0.4 MBq”, tested as the 11C-labelled form

Chain of Metabotropic glutamate receptor 5 (P31424 whole entry): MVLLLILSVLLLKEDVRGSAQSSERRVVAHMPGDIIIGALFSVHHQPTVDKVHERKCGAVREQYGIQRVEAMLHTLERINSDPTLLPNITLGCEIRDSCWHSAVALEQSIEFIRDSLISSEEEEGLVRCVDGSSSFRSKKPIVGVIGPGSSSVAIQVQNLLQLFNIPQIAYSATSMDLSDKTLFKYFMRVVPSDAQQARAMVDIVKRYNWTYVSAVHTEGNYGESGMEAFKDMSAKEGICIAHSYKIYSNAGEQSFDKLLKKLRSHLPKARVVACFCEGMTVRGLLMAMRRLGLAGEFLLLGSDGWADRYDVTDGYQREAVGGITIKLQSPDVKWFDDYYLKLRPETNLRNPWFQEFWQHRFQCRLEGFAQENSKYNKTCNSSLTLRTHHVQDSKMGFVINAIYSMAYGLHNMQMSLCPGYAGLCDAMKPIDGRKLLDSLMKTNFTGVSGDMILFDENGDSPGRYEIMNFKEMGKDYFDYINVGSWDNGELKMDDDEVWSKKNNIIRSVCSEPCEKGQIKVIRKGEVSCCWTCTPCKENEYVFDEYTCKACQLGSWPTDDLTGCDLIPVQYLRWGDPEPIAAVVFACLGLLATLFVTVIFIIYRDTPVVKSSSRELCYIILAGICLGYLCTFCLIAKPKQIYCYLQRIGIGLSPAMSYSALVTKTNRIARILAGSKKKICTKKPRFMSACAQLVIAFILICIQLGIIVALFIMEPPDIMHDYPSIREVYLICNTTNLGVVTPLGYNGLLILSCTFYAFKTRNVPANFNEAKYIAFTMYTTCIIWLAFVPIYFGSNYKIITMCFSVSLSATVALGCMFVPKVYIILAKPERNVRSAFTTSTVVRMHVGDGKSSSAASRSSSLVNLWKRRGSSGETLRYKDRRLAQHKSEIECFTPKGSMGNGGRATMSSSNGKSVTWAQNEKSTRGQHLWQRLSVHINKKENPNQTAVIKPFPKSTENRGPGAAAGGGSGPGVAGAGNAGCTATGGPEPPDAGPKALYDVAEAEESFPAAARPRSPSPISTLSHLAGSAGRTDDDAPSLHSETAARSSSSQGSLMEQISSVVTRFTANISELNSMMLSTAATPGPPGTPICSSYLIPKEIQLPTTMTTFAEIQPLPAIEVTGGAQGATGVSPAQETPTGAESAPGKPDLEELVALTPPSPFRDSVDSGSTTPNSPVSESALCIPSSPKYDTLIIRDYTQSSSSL
Chain of Metabotropic glutamate receptor 1 (P23385 whole entry): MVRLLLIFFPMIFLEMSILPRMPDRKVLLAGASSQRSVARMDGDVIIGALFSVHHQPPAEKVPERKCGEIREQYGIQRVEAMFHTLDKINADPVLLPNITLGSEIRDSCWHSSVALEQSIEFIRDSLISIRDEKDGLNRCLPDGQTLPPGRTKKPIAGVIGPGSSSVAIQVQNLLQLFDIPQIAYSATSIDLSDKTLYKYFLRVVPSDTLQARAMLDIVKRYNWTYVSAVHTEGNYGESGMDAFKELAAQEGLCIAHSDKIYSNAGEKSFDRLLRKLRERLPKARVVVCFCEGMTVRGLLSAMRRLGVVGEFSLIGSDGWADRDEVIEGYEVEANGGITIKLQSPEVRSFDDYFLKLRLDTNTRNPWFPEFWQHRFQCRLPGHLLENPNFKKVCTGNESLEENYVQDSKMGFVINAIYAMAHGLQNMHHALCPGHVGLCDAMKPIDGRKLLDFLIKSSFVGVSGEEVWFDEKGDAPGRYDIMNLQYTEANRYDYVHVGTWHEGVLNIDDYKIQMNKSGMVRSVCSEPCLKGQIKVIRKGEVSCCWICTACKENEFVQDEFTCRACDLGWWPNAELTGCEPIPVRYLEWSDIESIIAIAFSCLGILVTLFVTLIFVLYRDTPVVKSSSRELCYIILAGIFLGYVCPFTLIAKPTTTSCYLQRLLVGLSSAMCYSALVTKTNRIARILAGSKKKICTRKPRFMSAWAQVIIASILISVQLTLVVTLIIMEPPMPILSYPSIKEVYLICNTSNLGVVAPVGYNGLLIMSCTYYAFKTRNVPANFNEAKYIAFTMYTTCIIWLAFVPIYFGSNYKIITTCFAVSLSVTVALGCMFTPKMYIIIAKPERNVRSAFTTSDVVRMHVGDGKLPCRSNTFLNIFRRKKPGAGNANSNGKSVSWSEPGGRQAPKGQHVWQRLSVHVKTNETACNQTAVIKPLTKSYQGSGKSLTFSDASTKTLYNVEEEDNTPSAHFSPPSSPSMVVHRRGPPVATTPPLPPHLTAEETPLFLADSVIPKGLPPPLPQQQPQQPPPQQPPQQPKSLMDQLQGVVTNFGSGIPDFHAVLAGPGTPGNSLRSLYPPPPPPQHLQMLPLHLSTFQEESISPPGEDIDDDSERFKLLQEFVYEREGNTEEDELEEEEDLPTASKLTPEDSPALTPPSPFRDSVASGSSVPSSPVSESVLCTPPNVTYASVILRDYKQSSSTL
Chain of Metabotropic glutamate receptor 1 (Rattus norvegicus) (P23385 19-1199 limits assumed): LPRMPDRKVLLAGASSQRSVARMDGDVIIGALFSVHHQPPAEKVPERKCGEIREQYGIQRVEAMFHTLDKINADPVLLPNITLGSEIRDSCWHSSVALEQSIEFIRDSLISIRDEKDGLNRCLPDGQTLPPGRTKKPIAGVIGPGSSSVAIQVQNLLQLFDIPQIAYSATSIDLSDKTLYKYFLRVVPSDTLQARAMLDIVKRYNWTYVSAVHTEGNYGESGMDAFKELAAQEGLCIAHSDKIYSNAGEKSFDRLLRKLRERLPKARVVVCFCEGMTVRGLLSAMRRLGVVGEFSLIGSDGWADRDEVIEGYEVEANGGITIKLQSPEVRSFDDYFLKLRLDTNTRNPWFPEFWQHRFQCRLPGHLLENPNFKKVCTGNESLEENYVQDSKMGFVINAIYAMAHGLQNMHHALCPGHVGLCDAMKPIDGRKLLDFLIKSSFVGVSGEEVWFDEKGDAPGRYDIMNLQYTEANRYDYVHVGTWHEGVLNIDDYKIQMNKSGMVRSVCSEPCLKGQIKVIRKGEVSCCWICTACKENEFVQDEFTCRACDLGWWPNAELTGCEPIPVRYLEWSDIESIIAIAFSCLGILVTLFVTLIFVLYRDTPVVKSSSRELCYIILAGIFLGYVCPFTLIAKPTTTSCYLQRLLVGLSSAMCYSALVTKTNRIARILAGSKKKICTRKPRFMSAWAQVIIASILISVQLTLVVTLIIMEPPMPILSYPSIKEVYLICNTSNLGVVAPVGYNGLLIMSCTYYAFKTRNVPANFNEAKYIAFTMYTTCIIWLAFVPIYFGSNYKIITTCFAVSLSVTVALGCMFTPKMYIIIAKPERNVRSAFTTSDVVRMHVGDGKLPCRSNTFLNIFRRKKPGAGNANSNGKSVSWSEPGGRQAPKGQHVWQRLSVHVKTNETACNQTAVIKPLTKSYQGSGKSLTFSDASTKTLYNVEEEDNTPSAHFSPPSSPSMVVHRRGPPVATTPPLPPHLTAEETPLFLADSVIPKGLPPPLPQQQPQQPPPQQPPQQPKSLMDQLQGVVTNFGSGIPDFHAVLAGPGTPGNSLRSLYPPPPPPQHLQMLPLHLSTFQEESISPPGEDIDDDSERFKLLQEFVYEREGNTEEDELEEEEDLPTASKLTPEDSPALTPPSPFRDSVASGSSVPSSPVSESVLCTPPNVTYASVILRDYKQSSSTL

| Compound | logD [1] | IC50 [2] | Ki [2] | IC50 [3] | Activity [4, 24] | Activity [5, 24] | Activity [6, 24] | Activity [7, 24] | Activity [8, 24] | Activity [9] | Activity [10] | Activity [11] | other results |
| --- | --- | --- | --- | --- | --- | --- | --- | --- | --- | --- | --- | --- | --- |
| CC(C)Nc1cc(-c2csc(N(C)C(=O)c3ccc(OCCCF)cc3)n2)ncn1 | 2.8 | > 10000 nM | > 5000 nM | > 10 µM | Active | Active | Active | Active | inactive | inactive | inactive | inactive | – |
| CC(C)Nc1cc(-c2csc(N(C)C(=O)c3ccc(OCCF)cc3)n2)ncn1 | 2.59 | 395 nM | 153 nM | > 10 µM | Active | Active | Active | Active | inactive | inactive | inactive | inactive | – |
| COc1ccc(C(=O)N(C)c2nc(-c3cc(NC(C)C)ncn3)cs2)cc1 | 2.57 | 32.7 nM | 12.6 nM | > 10 µM | – | – | – | – | – | – | – | – | Activity [12]: Active; Activity [13]: Active; Activity [14]: Active; Activity [15]: Active; Activity [16]: 30%; Activity [17]: 30%; Activity [18]: 30%; Activity [19]: 30%; Activity [4, 25]: Active; Activity [5, 25]: Active; Activity [6, 25]: Active; Activity [7, 25]: Active; Activity [8, 25]: inactive; Activity [20]: > 70%; Activity [21]: inactive; Activity [22]: inactive; Activity [23]: inactive |
| CC(C)Nc1cc(-c2csc(N(C)C(=O)c3ccc(F)cc3)n2)ncn1 | 1.45 | 13.9 nM | 5.4 nM | > 10 µM | – | – | – | – | – | – | – | – | – |
